According to ChEMBL document CHEMBL1143659, “Discovery of a rhodanine class of compounds as inhibitors of Plasmodium falciparum enoyl-acyl carrier protein reductase” (J Med Chem, 2007):
In brackets after ≈: the same amount, converted by molar mass. Activity calls are given as the source filed them. The calls are words filed in the database; no cut-off is given here.

Experiments:
[1] = biological target: T1, Enoyl-acyl-carrier protein reductase (Plasmodium falciparum, UniProt Q965D5); assay: (§1) Inhibition of Plasmodium falciparum recombinant enoyl ACP reductase expressed in BL21 (DE3) cells; type: biochemical
T1 sequence (Q965D5 whole entry): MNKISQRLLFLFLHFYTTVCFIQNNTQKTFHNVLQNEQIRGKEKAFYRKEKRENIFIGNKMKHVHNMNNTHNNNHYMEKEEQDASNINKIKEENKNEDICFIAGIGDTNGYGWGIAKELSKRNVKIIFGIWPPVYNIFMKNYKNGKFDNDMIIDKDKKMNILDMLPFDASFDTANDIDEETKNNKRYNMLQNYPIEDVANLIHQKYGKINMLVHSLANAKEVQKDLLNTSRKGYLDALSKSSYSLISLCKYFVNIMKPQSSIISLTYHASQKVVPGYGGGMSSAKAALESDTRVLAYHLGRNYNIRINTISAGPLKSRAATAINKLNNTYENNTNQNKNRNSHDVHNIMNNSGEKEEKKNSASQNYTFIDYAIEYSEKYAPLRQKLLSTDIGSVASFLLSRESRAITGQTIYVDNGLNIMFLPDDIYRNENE
Summary of the method: (§2)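 His-tagged enzyme from E. coli, Ni-NTA purified. Assay at 25 °C in 150 mM Tris-NaCl pH 7.5, 200 µM crotonoyl-CoA, 100 µM NADH, 200 nM enzyme, 1% DMSO; NADH oxidation followed as A340 decrease. Percent inhibition from residual activity across serial inhibitor dilutions; IC50 by nonlinear regression vs log concentration; mean of three sets.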

[2] = biological target: T2, Enoyl-acyl-carrier protein reductase (Plasmodium falciparum) (UniProt Q965D5); assay: as §1; type: biochemical; summary of the method: as §2
T2 sequence (whole entry): T1 sequence (Q965D5 whole entry)

[3] = biological target: T1, Enoyl-acyl-carrier protein reductase; assay: Inhibition of Plasmodium falciparum recombinant enoyl ACP reductase expressed in BL21 (DE3) cells with respect to NADH; type: cell-based
Summary of the method: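 Ki via Dixon plot (x-intercept). NADH fixed at 50 and 100 µM, crotonoyl-CoA 200 µM, 200 nM enzyme; inhibitor varied from 1 nM up to its IC50. A340 NADH-consumption assay at 25 °C, pH 7.5; mean of three sets.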

[4] = biological target: T1, Enoyl-acyl-carrier protein reductase; assay: Inhibition of Plasmodium falciparum recombinant enoyl ACP reductase expressed in BL21 (DE3) cells with respect to crotonyl CoA; type: cell-based
Summary of the method: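 Ki via Dixon plot (x-intercept). Crotonoyl-CoA fixed at 100 and 200 µM, NADH 100 µM; inhibitor varied from 1 nM up to its IC50. Spectrophotometric NADH oxidation at 340 nm, 25 °C, Tris-NaCl pH 7.5; mean of three sets.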

Plasmodium falciparum = assay: Growth inhibition of chloroquine-sensitive Plasmodium falciparum FCK2 in human erythrocytes after 96 hrs; type: functional, organism-based; details: FCK2, 96 h
Summary of the method: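 Synchronized early-trophozoite cultures (1-2% parasitemia, 2% hematocrit) in RPMI 1640 with 10% human serum, 0.225% bicarbonate, gentamycin; inhibitor in Me2SO (final ≤0.05%), added up to fourth day. Parasitemia scored by Giemsa-stained microscopy at 48 and 96 h against solvent control. IC50 by nonlinear regression of relative percent parasitemia vs log concentration; three independent experiments.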

SMILES | IC50 [1] | also measured
CC(C)c1ccc(/C=C2\SC(=S)N(CCCCCC(=O)O)C2=O)cc1 | > 100 µM | –
COC(=O)CCCCCN1C(=O)/C(=C/c2cc(OC)c(OC)c(OC)c2)SC1=S | – | Activity [2]: inactive
CCc1nnc(NS(=O)(=O)c2ccc(N3C(=O)c4c(Cl)c(Cl)c(Cl)c(Cl)c4C3=O)cc2)s1 | 90 µM | –
O=C(NC1CCCc2ccccc21)c1cc(Sc2cccc(Cl)c2)nc2ccccc12 (stereo not drawn) | 50 µM | –
Cc1cc(/C=C2\SC(=S)N(CCCCCC(=O)O)C2=O)ccc1OCc1ccccc1 | > 100 µM | –
CCN1C(=O)/C(=C/c2ccc(N(CC)CC)cc2O)SC1=S | > 100 µM | –
COc1ccc(N2C(=O)/C(=C/c3ccc(N(C)C)cc3)SC2=S)cc1 | > 100 µM | –
COC(=O)CCCCCN1C(=O)/C(=C/c2ccc(Cl)cc2)SC1=S | > 100 µM | –
Cc1ccc(-c2ccc(/C=C3\SC(=S)NC3=O)o2)cc1Cl | 28.5 µM | –
CC(C)(C)c1ccc(CS[n+]2cc3ccccc3c(=O)n2Nc2ccc(Cl)nn2)cc1 | 50 µM | –
Clc1ccc(CNc2nc(SCc3ccc(Cl)cc3)nc3ccccc23)cc1 | 52 µM | –
O=C(O)CCCN1C(=O)/C(=C/c2cn(-c3ccccc3)nc2-c2ccc(Cl)cc2)SC1=S | 50 µM | –
O=C(NCCN1CCCc2ccccc21)c1cc(-c2ccc(Cl)s2)nc2ccccc12 | 60 µM | –
COc1ccc(N2C(=O)/C(=C/c3ccccc3)SC2=S)cc1 | > 100 µM | –
O=C1/C(=C/c2cccc(O)c2)SC(=S)N1c1ccc(F)cc1 | > 100 µM | –
O=C1NC(=S)S/C1=C\c1ccc(-c2cc(Cl)ccc2Cl)o1 | 6 µM | Ki [3]: 2.5 µM; Ki [4]: 2 µM
COc1ccc(N2C(=O)/C(=C/c3ccc(C=O)cc3)SC2=S)cc1 | 1.5 µM | Ki [3]: 14.4 µM; Ki [4]: 13.2 µM
CN1C(=O)/C(=C/c2ccc(-c3ccc(Cl)c(Cl)c3)o2)SC1=S | > 100 µM | –
CCc1ccc(/C=C2\SC(=S)N(CCCCCC(=O)OC)C2=O)cc1 | > 100 µM | –
O=C1/C(=C/c2ccco2)SC(=S)N1c1cccc(F)c1 | > 100 µM | –

SMILES | IC50 [1] | also measured
COc1ccc(/C=C2\SC(=S)N(c3ccc(OC)cc3)C2=O)cc1 | > 100 µM | –
Oc1cc(Cl)ccc1Oc1ccc(Cl)cc1Cl [TRICLOSAN] | 0.066 µM | Ki [4]: 0.66 µM
O=C1/C(=C/c2cccc(O)c2)SC(=S)N1c1ccccc1 | > 100 µM | –
O=C(O)c1cccc(-c2ccc(/C=C3\SC(=S)N(c4cccc(C(F)(F)F)c4)C3=O)o2)c1 | 20 µM | –
O=C1NC(=S)S/C1=C\c1ccc(-c2ccc(Cl)c(Cl)c2)o1 | 0.98 µM | Ki [3]: 0.63 µM; Ki [4]: 0.51 µM
O=C1c2c(Cl)c(Cl)c(Cl)c(Cl)c2C(=O)N1c1ccc2[nH]c(/C=C/c3ccc(Cl)cc3)nc2c1 | 70 µM | –
CN(C)CCOC(=O)CCCCCN1C(=O)/C(=C/c2ccccc2)SC1=S | > 100 µM | –
CCCOc1ccc(/C=C2\SC(=S)N(CCCCCC(=O)O)C2=O)cc1OC | 45 µM | –
COc1ccc(/C=C2\SC(=S)N(c3ccc(O)cc3)C2=O)cc1 | 10 µM | Ki [3]: 9.1 µM; Ki [4]: 8.7 µM
CCCCCOc1ccc(/C=C2\SC(=S)N(CCCCCC(=O)O)C2=O)cc1OC | > 100 µM | –
CN1C(=O)/C(=C/c2ccc(-c3cc(Cl)cc(Cl)c3)o2)SC1=S | 0.87 µM | –
CCOc1ccc(N2C(=O)/C(=C/c3cccc4ccccc34)SC2=S)cc1 | – | Activity [2]: inactive
COc1cc(/C=C2\SC(=S)N(CCCCCC(=O)O)C2=O)ccc1OCc1ccc(Cl)cc1 | 6.5 µM | Ki [3]: 5.4 µM; Ki [4]: 5.1 µM
COc1ccc(N2C(=O)/C(=C/c3ccc(C(C)C)cc3)SC2=S)cc1 | > 100 µM | –
CCCCOc1ccc(/C=C2\SC(=S)N(CCCCCC(=O)OC)C2=O)cc1 | – | Activity [2]: inactive
O=C(O)CCCCCN1C(=O)/C(=C/c2c[nH]c3ccccc23)SC1=S | 100 µM | –
CN(C)c1ccc(/C=C2\SC(=S)N(c3ccc(O)cc3)C2=O)cc1 | 0.87 µM | –
CCN1C(=O)/C(=C/c2cc(Cl)c(O)c(Cl)c2)SC1=S | > 100 µM | –
O=C1/C(=C/c2ccc(-c3ccc(Cl)cc3)o2)SC(=S)N1c1cccc(Cl)c1 | > 100 µM | –
COc1ccc(-c2cc(C(=O)Nc3cc(Cl)ccc3O)no2)cc1 | 55 µM | –

SMILES | IC50 [1] | also measured
Cc1ccc(-c2ccc(/C=C3\SC(=S)N(C)C3=O)o2)cc1Cl | 0.87 µM | –
O=C1NC(=S)S/C1=C\c1ccc(-c2cccc(Cl)c2Cl)o1 | 0.87 µM | Ki [3]: 0.56 µM; Ki [4]: 0.48 µM
COc1ccc(N2C(=O)/C(=C/c3c4ccccc4cc4ccccc34)SC2=S)cc1 | > 50 µM | –
CCCCCCOc1ccc(/C=C2\SC(=S)N(CCCCCC(=O)O)C2=O)cc1OC | 7 µM | Ki [3]: 7.3 µM; Ki [4]: 6.6 µM
O=C(Nc1cc(Cl)ccc1O)c1cc(-c2ccc(Cl)cc2)on1 | 75 µM | –
O=C1/C(=C/c2ccc(-c3cccc(Cl)c3)o2)SC(=S)N1c1cccc(Cl)c1 | > 100 µM | –
COC(=O)CCCCCN1C(=O)/C(=C/c2cccc(O)c2)SC1=S | > 100 µM | –
CCN(CC)c1ccc(N2C(=O)/C(=C/c3ccc(OC)cc3)SC2=S)cc1 | > 100 µM | –
COc1ccc(Cl)cc1NC(=O)c1cc(-c2ccc(Cl)s2)nc2ccccc12 | 60 µM | –
CN(C)CCOC(=O)CCN1C(=O)/C(=C/c2ccc(Cl)cc2Cl)SC1=S | > 100 µM | –
O=C1NC(=S)S/C1=C\c1ccc(-c2ccccc2Cl)o1 | 35 µM | –
CN1C(=O)/C(=C/c2ccc(-c3ccc(Cl)cc3Cl)o2)SC1=S | 0.87 µM | Activity [2]: inactive
O=C1NC(=S)S/C1=C\c1ccc(-c2cc(Cl)cc(Cl)c2)o1 | 6.1 µM | Ki [3]: 5.5 µM; Ki [4]: 4.1 µM
O=C1NC(=S)S/C1=C\c1ccc(-c2cccc(Cl)c2)o1 | 1.7 µM | Ki [3]: 1.05 µM; Ki [4]: 0.88 µM
COc1cc(/C=C2\SC(=S)N(c3ccc(O)cc3)C2=O)ccc1O | 0.87 µM | –
CN1C(=O)/C(=C/c2ccc(-c3cccc(Cl)c3)o2)SC1=S | 30.2 µM | –
O=C1/C(=C/c2ccc(O)c(O)c2)SC(=S)N1c1ccccc1 | 0.035 µM | IC50 (Plasmodium falciparum): 0.75 µM; MIC (Plasmodium falciparum): 2.5 µM (≈ 0.824 µg/mL); Ki [3]: 0.032 µM; Ki [4]: 0.0042 µM
COc1ccc(N2C(=O)/C(=C/c3ccc(OC)c4ccccc34)SC2=S)cc1 | 0.87 µM | –
O=C1/C(=C/c2ccc(Cl)cc2Cl)SC(=S)N1c1ccc(O)cc1 | 25 µM | –
